{"source": "ChEMBL document CHEMBL1687827", "about": "“Profiling the Aspergillus fumigatus proteome in response to caspofungin” (2011)", "key": {"[1]": {"system": "Aspergillus fumigatus", "experiment": "Induction of change in NAP family protein level in iTRAQ-118 labelled cell wall fraction of drug-susceptible Aspergillus fumigatus KU80 delta-akuB at 0.12 ug/ml after 24 hrs in YPD medium by MS (MS/MS) analysis relative to control", "assay_type": "functional", "outline": "(§1)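 Conidia at 1 × 10⁵/ml grown shaking at 37°C in YPD with or without 0.12 μg/ml caspofungin; mycelia filtered at 24 or 48 h. Secreted fraction taken from the filtrate; cell wall/plasma membrane pellet recovered after French-press lysis and a 5,000 × g spin. Proteins trypsin-digested and iTRAQ-labelled, drug vs no-drug channels at each time, then 2D LC-MS/MS. Protein ratio is the median of ratios from uniquely assigned peptides after median normalization.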"}, "[2]": {"system": "Aspergillus fumigatus", "experiment": "Induction of change in mitochondrial hypoxia responsive domain protein level in iTRAQ121 labelled cell wall fraction of drug-susceptible Aspergillus fumigatus KU80 delta-akuB at 0.12 ug/ml after 48 hrs in YPD medium by MS (MS/MS) analysis relative to control", "assay_type": "functional", "outline": "(§2)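 Conidia (1 × 10⁵/ml) grown in YPD, 37°C, 225 rpm, ± 0.12 μg/ml caspofungin; filtrate taken as secreted fraction, French-press lysate 5,000 × g pellet as cell wall/plasma membrane. Trypsin digests 8-plex iTRAQ-labelled (drug-free channels as references), pooled, 2D-chromatography, MS/MS. Median-normalized; protein ratio = median of unique-peptide ratios, log2 normalized.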"}, "[3]": {"system": "Aspergillus fumigatus", "experiment": "Induction of change in cytosolic small ribosomal subunit protein S12 protein level in iTRAQ114 labelled secreted fraction of drug-susceptible Aspergillus fumigatus KU80 delta-akuB at 0.12 ug/ml after 24 hrs in YPD medium by MS (MS/MS) analysis relative to control", "assay_type": "functional", "outline": "as §1"}, "[4]": {"system": "Aspergillus fumigatus", "experiment": "Induction of change in Ribosomal protein S21e gene expression in drug-susceptible Aspergillus fumigatus KU80 delta-akuB at 0.12 ug/ml after 24 hrs in YPD medium by microarray analysis relative to control", "assay_type": "functional", "outline": "(§3)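 Mycelia grown in YPD ± 0.12 μg/ml caspofungin (1 × 10⁵ conidia/ml, 37°C, shaking) and harvested at 24 or 48 h. Total RNA extracted, DNase-treated and quality-checked; 2 μg labelled per TIGR SOP M007 and hybridized to whole-genome arrays. Three independent experiments with dye flip (6 replicates); drug vs untreated fold change.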"}, "[5]": {"system": "Aspergillus fumigatus", "experiment": "Induction of change in 60S acidic ribosomal protein P2 gene expression in drug-susceptible Aspergillus fumigatus KU80 delta-akuB at 0.12 ug/ml after 24 hrs in YPD medium by microarray analysis relative to control", "assay_type": "functional", "outline": "as §3"}, "[6]": {"system": "Aspergillus fumigatus", "experiment": "Induction of change in outer mitochondrial membrane protein porin protein level in iTRAQ-116 labelled secreted fraction of drug-susceptible Aspergillus fumigatus KU80 delta-akuB at 0.12 ug/ml after 48 hrs in YPD medium by MS (MS/MS) analysis relative to control", "assay_type": "functional", "outline": "as §2"}, "[7]": {"system": "Aspergillus fumigatus", "experiment": "Induction of change in 60s ribosomal protein L24, putative protein level in iTRAQ114 labelled cell wall fraction of drug-susceptible Aspergillus fumigatus KU80 delta-akuB at 0.12 ug/ml after 24 hrs in YPD medium by MS (MS/MS) analysis relative to control", "assay_type": "functional", "outline": "as §1"}, "[8]": {"system": "Aspergillus fumigatus", "experiment": "Induction of change in L-PSP endoribonuclease family protein (Hmf1), putative gene expression in drug-susceptible Aspergillus fumigatus KU80 delta-akuB at 0.12 ug/ml after 48 hrs in YPD medium by microarray analysis relative to control", "assay_type": "functional", "outline": "as §3"}, "[9]": {"system": "Aspergillus fumigatus", "experiment": "Induction of change in hypothetical gene locus AFUA_4G11270 expression in drug-susceptible Aspergillus fumigatus KU80 delta-akuB at 0.12 ug/ml after 48 hrs in YPD medium by microarray analysis relative to control", "assay_type": "functional", "outline": "as §3"}, "[10]": {"system": "Aspergillus fumigatus", "experiment": "Induction of change in ribosomal protein L27a gene expression in drug-susceptible Aspergillus fumigatus KU80 delta-akuB at 0.12 ug/ml after 24 hrs in YPD medium by microarray analysis relative to control", "assay_type": "functional", "outline": "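Mycelia grown from 1 × 10⁵ conidia/ml in YPD at 37°C, 225 rpm, with or without 0.12 μg/ml caspofungin. Total RNA extracted, DNase-treated; 2 μg labelled per TIGR SOP M007 for whole-genome array hybridization. Three independent experiments with dye flip (6 replicates); >2-fold change deemed significant.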"}, "[11]": {"system": "Aspergillus fumigatus", "experiment": "Induction of change in cytosolic small ribosomal subunit S4, putative gene expression in drug-susceptible Aspergillus fumigatus KU80 delta-akuB at 0.12 ug/ml after 24 hrs in YPD medium by microarray analysis relative to control", "assay_type": "functional", "outline": "as §3"}, "[12]": {"system": "Aspergillus fumigatus", "experiment": "Induction of change in aldehyde dehydrogenase, putative protein level in iTRAQ114 labelled secreted fraction of drug-resistant Aspergillus fumigatus EMFR-S678P at 0.12 ug/ml after 24 hrs in YPD medium by MS (MS/MS) analysis relative to control", "assay_type": "functional", "outline": "(§4)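 Conidia at 1 × 10⁵/ml were grown at 37°C, shaking at 225 rpm, in YPD with or without 0.12 μg/ml caspofungin for 24 or 48 h. The culture filtrate was kept as the secreted fraction. Mycelia were lysed by French press in HEPES/glycerol/EDTA/PMSF/DTT buffer, and the 5,000 × g pellet was washed to give CW/PM. Proteins were reduced, alkylated and trypsin-digested at 37°C overnight, then iTRAQ-labelled and run by 2D LC-MS/MS. Ratios are the median of unique-peptide ratios, median-normalized, versus the no-drug control.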"}, "[13]": {"system": "Aspergillus fumigatus", "experiment": "Induction of change in glycine-rich RNA-binding protein, putative protein level in iTRAQ-118 labelled cell wall fraction of drug-resistant Aspergillus fumigatus EMFR-S678P at 0.12 ug/ml after 24 hrs in YPD medium by MS (MS/MS) analysis relative to control", "assay_type": "functional", "outline": "as §4"}, "[14]": {"system": "Aspergillus fumigatus", "experiment": "Induction of change in peptidyl-prolyl cis-trans isomerase protein level in iTRAQ-118 labelled cell wall fraction of drug-resistant Aspergillus fumigatus EMFR-S678P at 0.12 ug/ml after 24 hrs in YPD medium by MS (MS/MS) analysis relative to control", "assay_type": "functional", "outline": "as §4"}, "[15]": {"system": "Aspergillus fumigatus", "experiment": "Induction of change in alanine aminotransferase, putative protein level in iTRAQ-116 labelled secreted fraction of drug-resistant Aspergillus fumigatus EMFR-S678P at 0.12 ug/ml after 48 hrs in YPD medium by MS (MS/MS) analysis relative to control", "assay_type": "functional, organism-based", "outline": "as §4"}, "[16]": {"system": "Aspergillus fumigatus", "experiment": "Induction of change in nuclear transport factor NTF-2, putative protein level in iTRAQ-116 labelled secreted fraction of drug-resistant Aspergillus fumigatus EMFR-S678P at 0.12 ug/ml after 48 hrs in YPD medium by MS (MS/MS) analysis relative to control", "assay_type": "functional", "outline": "as §4"}, "[17]": {"system": "Aspergillus fumigatus", "experiment": "Induction of change in antigenic mitochondrial protein HSP60, putative protein level in iTRAQ-116 labelled secreted fraction of drug-resistant Aspergillus fumigatus EMFR-S678P at 0.12 ug/ml after 48 hrs in YPD medium by MS (MS/MS) analysis relative to control", "assay_type": "functional", "outline": "as §4"}, "[18]": {"system": "Aspergillus fumigatus", "experiment": "Induction of change in 60S ribosomal protein P0 protein level in iTRAQ114 labelled cell wall fraction of drug-susceptible Aspergillus fumigatus KU80 delta-akuB at 0.12 ug/ml after 24 hrs in YPD medium by MS (MS/MS) analysis relative to control", "assay_type": "functional", "outline": "as §1"}}, "note": "The source made the active and inactive calls. No cut-off for these calls is given here.", "data": [{"smiles": "CC[C@H](C)C[C@H](C)CCCCCCCCC(=O)N[C@H]1C[C@@H](O)[C@@H](NCCN)NC(=O)[C@@H]2[C@@H](O)CCN2C(=O)[C@H]([C@H](O)CCN)NC(=O)[C@H]([C@H](O)[C@@H](O)c2ccc(O)cc2)NC(=O)[C@@H]2C[C@@H](O)CN2C(=O)[C@H]([C@@H](C)O)NC1=O", "note": "[CASPOFUNGIN]", "values": [{"measurement": "fold change (FC)", "setting": "[1]", "result": 2.8}, {"measurement": "fold change (FC)", "setting": "[2]", "result": -2.1}, {"measurement": "fold change (FC)", "setting": "[3]", "result": 1.5}, {"measurement": "fold change (FC)", "setting": "[4]", "result": 3.6}, {"measurement": "fold change (FC)", "setting": "[5]", "result": 4.3}, {"measurement": "fold change (FC)", "setting": "[6]", "result": -1.2}, {"measurement": "fold change (FC)", "setting": "[7]", "result": 1.5}, {"measurement": "fold change (FC)", "setting": "[8]", "result": -2.3}, {"measurement": "fold change (FC)", "setting": "[9]", "result": 3.7}, {"measurement": "fold change (FC)", "setting": "[10]", "result": 3.6}, {"measurement": "fold change (FC)", "setting": "[11]", "result": 3.8}, {"measurement": "fold change (FC)", "setting": "[12]", "result": 1.62}, {"measurement": "fold change (FC)", "setting": "[13]", "result": 1.52}, {"measurement": "fold change (FC)", "setting": "[14]", "result": -1.15}, {"measurement": "Activity", "setting": "[15]", "result": "inactive"}, {"measurement": "fold change (FC)", "setting": "[16]", "result": 1.07}, {"measurement": "fold change (FC)", "setting": "[17]", "result": -1.15}, {"measurement": "fold change (FC)", "setting": "[18]", "result": 2.1}]}]}
